In brackets after ≈: the same amount, converted by molar mass.
Experiments:
[1] = Antioxidant activity assessed as ABTS radical scavenging activity at 2 mg/ml after 5 min by spectrophotometric analysis; type: functional
Method in brief: (§1)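 ABTS radical cation made from ABTS (7 mM) and potassium persulfate (2.45 mM), held 16 h in dark at room temperature, then 350 μL diluted to 25 mL with aqueous 80% EtOH. Sample added to 250 μL working solution, kept 5 min in dark at room temperature, A734 read. Scavenging % = [1 − (Ae − As)/Ac] × 100 against solvent control, triplicate.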

Escherichia coli = test: Antibacterial activity against Escherichia coli after 24 hr by microdilution method; type: functional
Method in brief: (§2)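 Bacteria from 18-h cultures in LB broth at 1 × 10^5 CFU/mL, 96-well broth microdilution. Compounds in DMSO (final ≤5%), 2-fold serial dilutions from 512 to 0.5 μg/mL. Incubated 37 °C for 24 h. DMSO-only negative control, kanamycin positive control. Growth read by microscope. MIC is the lowest concentration giving complete growth inhibition. Three repeats.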

Staphylococcus aureus = test: Antibacterial activity against Staphylococcus aureus after 24 hr by microdilution method; type: functional; method in brief: as §2
Bacillus subtilis = test: Antibacterial activity against Bacillus subtilis after 24 hr by microdilution method; type: functional
Method in brief: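 Bacteria grown 18 h, diluted in LB broth to 1 × 10^5 CFU/mL in 96-well microplates. Compounds in DMSO, 2-fold serial dilutions 512 to 0.5 μg/mL final, DMSO ≤5%. Incubated 37 °C for 24 h, growth checked by microscope. MIC = lowest concentration giving complete growth inhibition. DMSO negative control, kanamycin positive control, three repeats.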

[2] = system: Radical scavenging activity; test: Antioxidant activity assessed as DPPH radical scavenging activity at 2 mg/ml after 30 min by spectrophotometric analysis; type: functional
Method in brief: (§3)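 DPPH stock diluted 1:20 in EtOH; 290 μL of this mixed with 10 μL sample, EtOH as negative control, vitamin C as positive control. Kept 30 min in dark, absorbance read at 517 nm. Scavenging % = [1 − (Ae − As)/Ac] × 100, where As is sample blank absorbance. Triplicate.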

[3] = Antioxidant activity assessed as ABTS radical scavenging activity at 0.5 mg/ml after 5 min by spectrophotometric analysis; type: functional; method in brief: as §1
[4] = Antioxidant activity assessed as superoxide anion radical scavenging activity at 2 mg/ml after 5 min by spectrophotometric analysis; type: functional
Method in brief: (§4)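 Superoxide made by non-enzymatic NADH–PMS system, detected by NBT reduction. 200 μL mix of 150 μM NBT and 234 μM NADH in 16 mM Tris-HCl pH 8.0, plus 10 μL sample. Reaction started with 100 μL of 30 μM PMS in the same buffer, 5 min at room temperature, A560 read. % = [1 − (Ae − As)/Ac] × 100, triplicate.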

Pyricularia oryzae = test: Antifungal activity against Magnaporthe oryzae after 4 days by microdilution method; type: functional
Method in brief: (§5)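 Spores from 4-day-old cultures in PDB broth at 1 × 10^3 spores/mL, 96-well broth microdilution. Compounds in DMSO (final ≤5%), 2-fold serial dilutions 512–0.5 μg/mL. Incubated 28 °C, 4 days. DMSO negative control, nystatin positive control. Growth checked microscopically. MIC is the lowest concentration with complete inhibition. Experiments repeated three times.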

[5] = system: Radical scavenging activity; test: Antioxidant activity assessed as DPPH radical scavenging activity at 4 mg/ml after 30 min by spectrophotometric analysis; type: functional; method in brief: as §3
Fusarium graminearum = test: Antifungal activity against Fusarium graminearum after 4 days by microdilution method; type: functional; method in brief: as §5
Candida albicans = test: Antifungal activity against Candida albicans after 4 days by microdilution method; type: functional; method in brief: as §5
Fusarium avenaceum = test: Antifungal activity against Fusarium avenaceum after 4 days by microdilution method; type: functional; method in brief: as §5
Aspergillus niger = test: Antifungal activity against Aspergillus niger after 4 days by microdilution method; type: functional, organism-based; method in brief: as §5
Fusarium culmorum = test: Antifungal activity against Fusarium culmorum after 4 days by microdilution method; type: functional; method in brief: as §5
Trichophyton verrucosum = test: Antifungal activity against Trichophyton verrucosum after 4 days by microdilution method; type: functional, organism-based; method in brief: as §5
[6] = Antioxidant activity assessed as superoxide anion radical scavenging activity at 5 mg/ml after 5 min by spectrophotometric analysis; type: functional; method in brief: as §4
[7] = system: Radical scavenging activity; test: Antioxidant activity assessed as DPPH radical scavenging activity at 0.8 mg/ml after 30 min by spectrophotometric analysis; type: functional; method in brief: as §3
[8] = Antioxidant activity assessed as ABTS radical scavenging activity at 0.16 mg/ml after 5 min by spectrophotometric analysis; type: functional; method in brief: as §1
[9] = Antioxidant activity assessed as ABTS radical scavenging activity at 1 mg/ml after 5 min by spectrophotometric analysis; type: functional; method in brief: as §1

Compound: C[C@@H]1NC(=O)[C@H](Cc2c[nH]c3ccccc23)NC1=O
- Activity [1]: 54.6%

Compound: NC[C@H]1O[C@H](O[C@H]2[C@H](O)[C@@H](O[C@H]3O[C@H](CO)[C@@H](O)[C@H](N)[C@H]3O)[C@H](N)C[C@@H]2N)[C@H](O)[C@@H](O)[C@@H]1O [KANAMYCIN]
- MIC (Escherichia coli): 1 µg/mL (≈ 2.06 µM)
- MIC (Staphylococcus aureus): 4 µg/mL (≈ 8.26 µM)
- MIC (Bacillus subtilis): 1 µg/mL (≈ 2.06 µM)

Compound: CO[C@@H]1[C@@H](OC(N)=O)[C@@H](O)[C@H](Oc2ccc3c(O)c(NC(=O)c4ccc(O)c(CC=C(C)C)c4)c(=O)oc3c2C)OC1(C)C [NOVOBIOCIN]
- Activity [2]: 47.7%
- MIC (Staphylococcus aureus): 64 µg/mL (≈ 104 µM)
- MIC (Bacillus subtilis): 16 µg/mL (≈ 26.1 µM)
- Activity [3]: 78.2%
- Activity [4]: 77.9%
- MIC (Pyricularia oryzae; 96 h): 16 µg/mL (≈ 26.1 µM)

Compound: COc1ccc(-c2c(OC)c(O)c(-c3ccc(OC)cc3)c3scnc23)cc1
- Activity [1]: 28.4%
- Activity [5]: 14.3%

Compound: NYSTATIN
- MIC (Fusarium graminearum): 4 µg/mL
- MIC (Candida albicans): 4 µg/mL
- MIC (Fusarium avenaceum): 1 µg/mL
- MIC (Aspergillus niger): 8 µg/mL
- MIC (Fusarium culmorum): 1 µg/mL
- MIC (Trichophyton verrucosum): 4 µg/mL
- MIC (Pyricularia oryzae): 8 µg/mL

Compound: O=C1O[C@H]([C@@H](O)CO)C(O)=C1O
- Activity [6]: 75.5%
- Activity [7]: 43.9%
- Activity [8]: 79.1%

Compound: COc1ccc(-c2cc(O)c(-c3ccc(OC)cc3)c(OC)c2OC)cc1
- Activity [2]: 54.9%
- MIC (Bacillus subtilis): 64 µg/mL (≈ 175 µM)
- MIC (Fusarium graminearum; 96 h): 16 µg/mL (≈ 43.7 µM)
- MIC (Candida albicans; 96 h): 32 µg/mL (≈ 87.3 µM)
- MIC (Fusarium avenaceum; 96 h): 8 µg/mL (≈ 21.8 µM)
- Activity [9]: 68.6%
- MIC (Fusarium culmorum; 96 h): 128 µg/mL (≈ 349 µM)

— ChEMBL document CHEMBL3046678, “Isolation and characterization of new p-Terphenyls with antifungal, antibacterial, and antioxidant activities from halophilic actinomycete Nocardiopsis gilva YIM 90087” (2013)
